Experimental data: ChEMBL document CHEMBL1143773, “Synthesis and studies on antidepressant and anticonvulsant activities of some 3-(2-furyl)-pyrazoline derivatives” (Eur J Med Chem, 2007)
Active and inactive are the calls of the source. The rule behind the calls is not given here.

Legend:
Mus musculus [1] = assay: Neurotoxicity in Albino mouse at 30 mg/kg, ip after 4 hrs by RotaRod test; assay type: toxicity, organism-based; design: dose 30 mg/kg, route intraperitoneal; details: in vivo
Outline: (§1)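 Phase I protocol of the NINCDS antiepileptic drug development programme in albino mice, covering MES, subcutaneous pentylenetetrazole (metrazol) and rotarod neurotoxicity. Doses were 30, 100 and 300 mg/kg, read at 1/2 h and 4 h. One animal per dose and time point, scored as 0/1 (no activity) or 1/1 (noticeable activity).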

Mus musculus [2] = assay: Neurotoxicity in Albino mouse at 100 mg/kg, ip after 4 hrs by RotaRod test; assay type: toxicity, organism-based; design: dose 100 mg/kg, route intraperitoneal; details: in vivo; outline: as §1
Mus musculus [3] = assay: Neurotoxicity in Albino mouse at 300 mg/kg, ip after 4 hrs by RotaRod test; assay type: toxicity, organism-based; design: dose 300 mg/kg, route intraperitoneal; details: in vivo; outline: as §1
Mus musculus [4] = assay: Anticonvulsant activity against metrazole-induced seizures in Albino mouse at 100 mg/kg, ip after 30 mins by scMet assay; assay type: functional, organism-based; design: dose 100 mg/kg; outline: as §1
Mus musculus [5] = assay: Antidepressant activity in Albino mouse assessed as duration of immobility at 10 mg/kg, ip by forced-swimming test; assay type: functional; details: route intraperitoneal
Outline: (§2)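 Porsolt forced-swim test in albino mice. Drug given ip at 0.5 ml/20 g body weight, 1 h before testing. Controls received 1% aqueous Tween 80. Each mouse was placed singly in a water-filled Plexiglas cylinder for 6 min. Immobility (floating upright with only slight movements to stay afloat) was timed over the last 4 min.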

Mus musculus [6] = assay: Antidepressant activity in Albino mouse assessed as duration of immobility at 10 mg/kg, ip by forced-swimming test relative to control; assay type: functional; details: route intraperitoneal; outline: as §2
Mus musculus [7] = assay: Anticonvulsant activity in Albino mouse by MES test at 30mg/kg, ip after 30 mins; assay type: functional, organism-based; outline: as §1
Mus musculus [8] = assay: Anticonvulsant activity in Albino mouse by MES test at 100 mg/kg, ip after 30 mins; assay type: functional, organism-based; design: dose 100 mg/kg; outline: as §1
Mus musculus [9] = assay: Anticonvulsant activity in Albino mouse by MES test at 300 mg/kg, ip after 30 mins; assay type: functional, organism-based; design: dose 300 mg/kg; outline: as §1
Mus musculus [10] = assay: Anticonvulsant activity against metrazole-induced seizures in Albino mouse at 30 mg/kg, ip after 30 mins by scMet assay; assay type: functional, organism-based; design: dose 30 mg/kg; outline: as §1
Mus musculus [11] = assay: Anticonvulsant activity against metrazole-induced seizures in Albino mouse at 300 mg/kg, ip after 30 mins by scMet assay; assay type: functional, organism-based; design: dose 300 mg/kg; outline: as §1
Mus musculus [12] = assay: Anticonvulsant activity in Albino mouse at 30 mg/kg, ip after 4 hrs by MES test; assay type: functional, organism-based; design: dose 30 mg/kg; outline: as §1
Mus musculus [13] = assay: Anticonvulsant activity in Albino mouse at 100 mg/kg, ip after 4 hrs by MES test; assay type: functional, organism-based; design: dose 100 mg/kg; outline: as §1
Mus musculus [14] = assay: Anticonvulsant activity in Albino mouse at 300 mg/kg, ip after 4 hrs by MES test; assay type: functional, organism-based; design: dose 300 mg/kg; outline: as §1
Mus musculus [15] = assay: Anticonvulsant activity against metrazole-induced seizures in Albino mouse at 30 mg/kg, ip after 4 hrs by scMet; assay type: functional, organism-based; design: dose 30 mg/kg; outline: as §1
Mus musculus [16] = assay: Anticonvulsant activity against metrazole-induced seizures in Albino mouse at 100 mg/kg, ip after 4 hrs by scMet assay; assay type: functional, organism-based; design: dose 100 mg/kg; outline: as §1
Mus musculus [17] = assay: Anticonvulsant activity against metrazole-induced seizures in Albino mouse at 300 mg/kg, ip after 4 hrs by scMet assay; assay type: functional, organism-based; design: dose 300 mg/kg; outline: as §1
Mus musculus [18] = assay: Neurotoxicity in Albino mouse at 30 mg/kg, ip after 30 mins by RotaRod test; assay type: toxicity, organism-based; design: dose 30 mg/kg, route intraperitoneal; details: in vivo, 0.5 h; outline: as §1
Mus musculus [19] = assay: Neurotoxicity in Albino mouse at 100 mg/kg, ip after 30 mins by RotaRod test; assay type: toxicity, organism-based; design: dose 100 mg/kg, route intraperitoneal; details: in vivo, 0.5 h; outline: as §1
Mus musculus [20] = assay: Neurotoxicity in Albino mouse at 300 mg/kg, ip after 30 mins by RotaRod test; assay type: toxicity, organism-based; design: dose 300 mg/kg, route intraperitoneal; details: in vivo, 0.5 h; outline: as §1

Row | Structure (SMILES) | Activity (Mus musculus [1]) | Activity (Mus musculus [2]) | Activity (Mus musculus [3]) | Activity (Mus musculus [4]) | Activity (Mus musculus [5]) [s] | Activity (Mus musculus [6]) [%] | Activity (Mus musculus [7]) | Activity (Mus musculus [8]) | Activity (Mus musculus [9]) | Activity (Mus musculus [10]) | Activity (Mus musculus [11]) | Activity (Mus musculus [12]) | Activity (Mus musculus [13]) | Activity (Mus musculus [14]) | Activity (Mus musculus [15]) | Activity (Mus musculus [16]) | Activity (Mus musculus [17]) | Activity (Mus musculus [18]) | Activity (Mus musculus [19]) | Activity (Mus musculus [20])
1 | NC(=S)N1N=C(c2ccco2)CC1c1ccccc1 (configuration not stated) | Not Active | Not Active | Not Active | inactive | 202 | 3.81 | inactive | inactive | inactive | inactive | inactive | inactive | inactive | inactive | inactive | inactive | inactive | Not Active | Not Active | Not Active
2 | S=C(Nc1ccccc1)N1N=C(c2ccco2)CC1c1ccco1 (configuration not stated) | Not Active | Not Active | Not Active | Active | 181 | -13.81 | inactive | inactive | inactive | inactive | Active | inactive | inactive | inactive | inactive | inactive | inactive | Not Active | Not Active | Not Active
3 | N[C@H]1C[C@@H]1c1ccccc1.O=S(=O)(O)O |  |  |  |  | 57 | -72.85 |  |  |  |  |  |  |  |  |  |  |  |  |  | 
4 | CNC(=S)N1N=C(c2ccco2)CC1c1ccccc1 (configuration not stated) | Not Active | Not Active | Not Active | inactive | 201 | -4.28 | inactive | inactive | inactive | inactive | inactive | inactive | inactive | inactive | inactive | inactive | inactive | Not Active | Not Active | Not Active
5 | CCNC(=S)N1N=C(c2ccco2)CC1c1ccccc1 (configuration not stated) | Not Active | Not Active | Not Active | inactive | 139 | -33.8 | inactive | inactive | inactive | inactive | Active | inactive | inactive | inactive | inactive | inactive | inactive | Not Active | Not Active | Not Active
6 | C=CCNC(=S)N1N=C(c2ccco2)CC1c1ccco1 (configuration not stated) | Not Active | Not Active | Not Active | inactive | 144 | -31.42 | inactive | inactive | inactive | inactive | inactive | inactive | Active | Active | inactive | Active | Active | Not Active | Not Active | Not Active
7 | NC(=S)N1N=C(c2ccco2)CC1c1ccco1 (configuration not stated) | Not Active | Not Active | Not Active | Active | 182 | -13.33 | inactive | inactive | inactive | Active | Active | inactive | inactive | Active | inactive | inactive | inactive | Not Active | Not Active | Not Active
8 | c1ccc(C2CC(c3ccco3)=NN2c2ccccc2)cc1 (configuration not stated) | Not Active | Not Active | Not Active | inactive | 213 | 1.42 | inactive | inactive | inactive | inactive | inactive | inactive | inactive | inactive | inactive | inactive | Active | Not Active | Not Active | Not Active
9 | CNC(=S)N1N=C(c2ccco2)CC1c1ccco1 (configuration not stated) | Not Active | Not Active | Not Active | inactive | 186 | -11.42 | inactive | inactive | inactive | inactive | inactive | Active | Active | Active | inactive | Active | Active | Not Active | Not Active | Not Active
10 | CCNC(=S)N1N=C(c2ccco2)CC1c1ccco1 (configuration not stated) | Not Active | Not Active | Not Active | Active | 211 | 0.48 | inactive | inactive | inactive | Active | Active | inactive | inactive | inactive | inactive | inactive | Active | Not Active | Not Active | Not Active
11 | c1ccc(N2N=C(c3ccco3)CC2c2ccco2)cc1 (configuration not stated) | Not Active | Not Active | Not Active | inactive | 169 | -19.52 | inactive | Active | Active | inactive | inactive | inactive | inactive | inactive | inactive | inactive | inactive | Not Active | Not Active | Not Active
12 | S=C(Nc1ccccc1)N1N=C(c2ccco2)CC1c1ccccc1 (configuration not stated) | Not Active | Not Active | Not Active | inactive | 184 | -12.38 | inactive | inactive | inactive | inactive | inactive | inactive | inactive | Active | inactive | inactive | inactive | Not Active | Not Active | Not Active
